Key:
Format in all cases: ADME
[1] = Drug metabolism in human intestine microsomes assessed as estriol-3-glucuronide formation after 15 to 60 mins by Michaelis-Menten equation analysis in presence of UDPGA
How it was run: (§1)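 Pooled human intestine microsomes (6 donors), 0.5 or 10 µg, with alamethicin at 5% of total protein. Incubated with 50 mM phosphate pH 7.4, 10 mM MgCl₂, 5 mM UDPGA and 10% DMSO for 15–60 min at 37°C. Each glucuronide regioisomer quantified by HPLC, in triplicate, with substrate consumption at or below 10%.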

[2] = molecular target: T1, UDP-glucuronosyltransferase 1A3 (Homo sapiens, UniProt P35503); test: Drug metabolism assessed as recombinant human C-terminal His-tagged UGT1A3-mediated estradiol-3-glucuronide formation at 200 uM after 15 to 60 mins by HPLC analysis in presence of UDPGA; settings: recombinant enzyme
T1 sequence (P35503 whole entry): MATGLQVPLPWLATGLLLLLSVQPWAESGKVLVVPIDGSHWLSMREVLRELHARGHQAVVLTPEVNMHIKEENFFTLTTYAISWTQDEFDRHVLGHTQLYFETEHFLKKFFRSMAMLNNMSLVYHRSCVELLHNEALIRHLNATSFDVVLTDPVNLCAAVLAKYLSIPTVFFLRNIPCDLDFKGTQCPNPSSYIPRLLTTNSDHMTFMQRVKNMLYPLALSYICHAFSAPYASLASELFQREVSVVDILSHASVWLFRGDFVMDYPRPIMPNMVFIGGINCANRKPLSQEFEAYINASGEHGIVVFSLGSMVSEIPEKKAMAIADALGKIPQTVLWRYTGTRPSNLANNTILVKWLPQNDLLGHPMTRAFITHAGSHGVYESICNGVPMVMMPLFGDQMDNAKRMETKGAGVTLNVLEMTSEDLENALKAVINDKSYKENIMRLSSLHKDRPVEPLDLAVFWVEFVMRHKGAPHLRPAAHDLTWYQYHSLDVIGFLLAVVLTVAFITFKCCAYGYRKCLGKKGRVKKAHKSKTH
How it was run: (§2)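 Screening at a single substrate concentration of 200 μM, in triplicate. The reaction used 5 or 50 µg of UGT-enriched insect cell membranes in 50 mM phosphate pH 7.4 with 10 mM MgCl₂ and 5 mM UDPGA, 10% final DMSO. Incubation was 15–60 min at 37°C. Perchloric acid stopped the reaction and supernatants were analysed by HPLC. Controls lacked UDPGA. Rates were normalized to relative UGT expression level.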

[3] = molecular target: T2, UDP-glucuronosyltransferase 1A4 (Homo sapiens, UniProt P22310); test: Drug metabolism assessed as recombinant human C-terminal His-tagged UGT1A4-mediated estradiol-17-glucuronide formation at 200 uM after 15 to 60 mins by HPLC analysis in presence of UDPGA; settings: recombinant enzyme; how it was run: as §2
T2 sequence (P22310 whole entry): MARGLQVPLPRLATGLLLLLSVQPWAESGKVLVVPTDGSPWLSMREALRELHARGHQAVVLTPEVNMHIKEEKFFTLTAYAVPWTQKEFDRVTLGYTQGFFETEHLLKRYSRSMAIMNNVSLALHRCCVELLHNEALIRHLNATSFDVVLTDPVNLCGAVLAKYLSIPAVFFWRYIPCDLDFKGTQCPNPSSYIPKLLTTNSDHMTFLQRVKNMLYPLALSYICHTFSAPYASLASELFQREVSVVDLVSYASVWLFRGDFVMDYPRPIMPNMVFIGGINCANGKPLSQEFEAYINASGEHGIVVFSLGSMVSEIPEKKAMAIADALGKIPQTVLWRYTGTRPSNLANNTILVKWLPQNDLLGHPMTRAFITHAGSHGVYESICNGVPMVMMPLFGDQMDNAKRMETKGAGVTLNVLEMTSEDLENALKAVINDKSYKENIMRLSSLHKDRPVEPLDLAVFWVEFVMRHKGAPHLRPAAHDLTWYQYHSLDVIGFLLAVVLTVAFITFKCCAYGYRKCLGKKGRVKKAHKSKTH

[4] = molecular target: T1, UDP-glucuronosyltransferase 1A3; test: Drug metabolism assessed as recombinant human C-terminal His-tagged UGT1A3-mediated 13-epiestradiol-3-glucuronide formation at 200 uM after 15 to 60 mins by HPLC analysis in presence of UDPGA; settings: recombinant enzyme; how it was run: as §2
[5] = molecular target: T3, UDP-glucuronosyltransferase 2B17 (Homo sapiens, UniProt O75795); test: Drug metabolism assessed as recombinant human C-terminal His-tagged UGT2B17-mediated 13-epiestradiol-3-glucuronide formation at 200 uM after 15 to 60 mins by HPLC analysis in presence of UDPGA; settings: recombinant enzyme; how it was run: as §2
T3 sequence (O75795 whole entry): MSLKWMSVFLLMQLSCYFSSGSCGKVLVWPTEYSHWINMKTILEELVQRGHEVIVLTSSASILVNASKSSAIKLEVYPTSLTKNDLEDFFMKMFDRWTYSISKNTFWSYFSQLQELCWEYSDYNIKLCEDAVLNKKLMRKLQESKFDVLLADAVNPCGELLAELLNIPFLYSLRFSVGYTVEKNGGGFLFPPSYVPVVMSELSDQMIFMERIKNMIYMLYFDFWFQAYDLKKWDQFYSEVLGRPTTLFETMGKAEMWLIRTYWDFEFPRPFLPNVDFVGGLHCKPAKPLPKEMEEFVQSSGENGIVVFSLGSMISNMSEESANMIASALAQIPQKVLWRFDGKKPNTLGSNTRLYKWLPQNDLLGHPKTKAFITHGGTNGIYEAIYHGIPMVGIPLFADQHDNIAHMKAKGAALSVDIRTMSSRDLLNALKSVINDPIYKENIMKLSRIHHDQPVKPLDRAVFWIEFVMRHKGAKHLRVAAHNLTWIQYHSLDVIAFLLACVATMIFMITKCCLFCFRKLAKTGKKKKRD

[6] = molecular target: T3, UDP-glucuronosyltransferase 2B17; test: Drug metabolism assessed as recombinant human C-terminal His-tagged UGT2B17-mediated 13-epiestradiol-17-glucuronide formation at 200 uM after 15 to 60 mins by HPLC analysis in presence of UDPGA; settings: recombinant enzyme; how it was run: as §2
[7] = Drug metabolism in human intestine microsomes assessed as 16-epiestriol-3-glucuronide formation after 15 to 60 mins by Michaelis-Menten equation analysis in presence of UDPGA; how it was run: as §1
[8] = tested on: Liver microsome; test: Drug metabolism in human liver microsomes assessed as 16-epiestriol-3-glucuronide formation after 15 to 60 mins by Michaelis-Menten equation analysis in presence of UDPGA
How it was run: as §1, with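 “liver” for “intestine”, “(30” for “(6”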

## C[C@]12CC[C@@H]3c4ccc(O)cc4CC[C@H]3[C@@H]1C[C@@H](O)[C@@H]2O [ESTRIOL]
[1]
  Km: 75 µM
  Vmax: 839 pmol/min/mg

## C[C@]12CC[C@@H]3c4ccc(O)cc4CC[C@H]3[C@@H]1CC[C@@H]2O [ESTRADIOL]
[2]
  Drug metabolism: metabolite_detected
[3]
  Drug metabolism: metabolite_detected

## C[C@@]12CC[C@@H]3c4ccc(O)cc4CC[C@H]3[C@@H]1CC[C@@H]2O
[4]
  Drug metabolism: metabolite_detected
[5]
  Drug metabolism: metabolite_detected
[6]
  Drug metabolism: metabolite_detected

## C[C@]12CC[C@@H]3c4ccc(O)cc4CC[C@H]3[C@@H]1C[C@H](O)[C@@H]2O [EPIESTRIOL]
[7]
  Km: 50 µM
  Vmax: 4111 pmol/min/mg
[8]
  Km: 2380 µM
  Vmax: 569 pmol/min/mg
